Values after ≈ are worked out from the molar mass of the structure shown.

These results are taken from ChEMBL document CHEMBL3045178, “Metabolites from Aspergillus fumigatus, an endophytic fungus associated with Melia azedarach, and their antifungal, antifeedant, and toxic activities” (J Agric Food Chem, 2012).

The test system of data set [1] is Fusarium oxysporum f. sp. niveum. Put plainly: Antifungal activity against Fusarium oxysporum f. sp. niveum at 28 degC after 48 hr microbroth dilution method. It is filed as functional. A digest of the protocol:
(§1)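 Plant-pathogenic fungi isolated from infected plant organs. Fungi grown 18 h in PD medium at 28 ± 0.5 °C and 150 rpm, then diluted to about 1 × 10^6 CFU in PD medium. Compounds at 2 mg/mL DMSO stock, serially diluted in triplicate in PD medium in 96-well plates before the fungal suspension was added. DMSO served as negative control. After 48 h at 28 ± 0.5 °C, MIC taken as the lowest concentration with no visible growth.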
(In general: Dilution methods test growth across graded concentrations, often in twofold steps.)

In data set [2] the test system is Mythimna separata. As to the kind of experiment: Antifeedant activity against Mythimna separata (Oriental armyworm) larvae assessed as antifeedant index by area of the leaf consumed. Also on record: concentration or dose not given beside the values. It is filed as functional. A digest of the protocol: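 Positive control prepared at 10 mg/mL in acetone; leaves treated with acetone alone served as control. Ten treated leaves and 10 larvae per Petri dish lined with moistened filter paper. Held at 25 ± 2 °C, 12L:12D, 65−80% rh. Leaf area consumed recorded after 48 h. AFI = (C − T)/C × 100%, from control and treated areas consumed. Three repetitions.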

For data set [3], the system named is Fusarium graminearum. Put plainly: Antifungal activity against Fusarium graminearum at 28 degC after 48 hr microbroth dilution method. It is filed as functional. A digest of the protocol: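 Microbroth dilution in PD medium. Fungi were grown 18 h at 28 ± 0.5 °C and 150 rpm, then diluted to about 1 × 10^6 CFU. Compounds (2 mg/mL DMSO stock) were serially diluted in triplicate and fungal suspension added. Incubated 48 h at 28 ± 0.5 °C. MIC was the lowest concentration with no visible growth. Controls: DMSO, carbendazim, hymexazol.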

Data set [4] has as its system Alternaria alternata. As to the kind of experiment: Antifungal activity against Alternaria alternata at 28 degC after 48 hr microbroth dilution method. Format: functional. A digest of the protocol: as §1
Data set [5] deals with Colletotrichum gloeosporioides. As to the kind of experiment: Antifungal activity against Colletotrichum gloeosporioides at 28 degC after 48 hr microbroth dilution method. It is filed as functional. A digest of the protocol:
as §1

Data set [6] in a line: Toxicity in Artemia salina (brine shrimp) […]. To be noted: in vivo. Format: organism-based.
The test system of data set [7] is Botrytis cinerea. Put plainly: Antifungal activity against Botryotinia fuckeliana at 28 degC after 48 hr microbroth dilution method. It is filed as functional. An outline of the steps:
as §1

Data set [8] has as its system Fusarium oxysporum f. sp. vasinfectum. As to the kind of experiment: Antifungal activity against Fusarium oxysporum f. sp. vasinfectum at 28 degC after 48 hr microbroth dilution method. Format: functional. An outline of the steps: as §1
The subject of data set [9] is Alternaria solani. Put plainly: Antifungal activity against Alternaria solani at 28 degC after 48 hr microbroth dilution method. Format: functional. An outline of the steps: as §1
For data set [10], the system named is Fusarium solani. Put plainly: Antifungal activity against Fusarium solani at 28 degC after 48 hr microbroth dilution method. It is filed as functional. An outline of the steps:
as §1

As for `C[C@@H]1N[C@H]2N(C1=O)c1ccccc1[C@@]2(O)C[C@@H]1C(=O)N[C@@H](C)c2nc3ccccc3c(=O)n21` [FUMIQUINAZOLINE A], the minimal inhibitory concentration (MIC) in data set [1] was 25 mg/L (≈ 56.1 µM); in data set [3], 12.5 mg/L (≈ 28.1 µM); in data set [4], 12.5 mg/L (≈ 28.1 µM); in [5], 12.5 mg/L (≈ 28.1 µM); in [7] it was 12.5 mg/L (≈ 28.1 µM); in [8], 50 mg/L (≈ 112 µM). Moreover, the results for the MIC in data set [9] and in data set [10] were 12.5 mg/L (≈ 28.1 µM) and 50 mg/L (≈ 112 µM), respectively. Moreover, the AFI in data set [2] was 45%. Further, in data set [6], the 50% lethal concentration (LC50) worked out at 39.7 mg/L (≈ 89.1 µM).
For the compound `C[C@H]1C(=O)N2c3ccccc3[C@@]3(O)C[C@@H]4C(=O)N[C@](C)(c5nc6ccccc6c(=O)n54)N1[C@@H]23` [FUMIQUINAZOLINE D], the MIC in data set [1] turned out to be 50 mg/L (≈ 113 µM); in data set [3], 25 mg/L (≈ 56.4 µM); in [4], 25 mg/L (≈ 56.4 µM); in data set [5], 25 mg/L (≈ 56.4 µM); in data set [7], 25 mg/L (≈ 56.4 µM); in data set [8] it was 50 mg/L (≈ 113 µM). Further, the MIC was 25 mg/L (≈ 56.4 µM) in data set [9] and more than 100 mg/L in data set [10]. Also, the AFI in data set [2] is given as 10%. The LC50 in data set [6] is more than 100 mg/L.
With `C[C@@H]1NC(=O)[C@@H](Cc2c[nH]c3ccccc23)n2c1nc1ccccc1c2=O` [FUMIQUINAZOLINE F], the MIC is 25 mg/L (≈ 69.8 µM) in data set [1]; 12.5 mg/L (≈ 34.9 µM) in data set [3]; 12.5 mg/L (≈ 34.9 µM) in data set [4]; 12.5 mg/L (≈ 34.9 µM) in [5]; 12.5 mg/L (≈ 34.9 µM) in data set [7]; 50 mg/L (≈ 140 µM) in data set [8]. Moreover, the figures for the minimum inhibitory concentration (MIC) in [9] and in data set [10] were 25 mg/L (≈ 69.8 µM) and 50 mg/L (≈ 140 µM), respectively. In addition, the AFI in data set [2] is reported as 30%. In data set [6], this compound returned a 50% lethal concentration (LC50) of 55.3 mg/L (≈ 154 µM).
As to `COc1ccc2c3c([nH]c2c1)[C@H](C=C(C)C)N1C(=O)[C@@H]2CCCN2C(=O)[C@@H]1C3` [FUMITREMORGIN], the MIC in [1] was determined as 25 mg/L (≈ 65.9 µM); in [3], 12.5 mg/L (≈ 32.9 µM); in data set [4], 12.5 mg/L (≈ 32.9 µM); in data set [5] it was 12.5 mg/L (≈ 32.9 µM); in [7], 12.5 mg/L (≈ 32.9 µM); in data set [8] it was 50 mg/L (≈ 132 µM). For the same compound, the MIC is 25 mg/L (≈ 65.9 µM) in data set [9] and 50 mg/L (≈ 132 µM) in data set [10]. Moreover, the AFI in data set [2] turned out to be 15%. For the same compound, the LC50 in [6] was found to be 40.5 mg/L (≈ 107 µM).
As for `CC(=O)O[C@H]1C[C@@]2(C)[C@@H](CC[C@H]3[C@@]4(C)C=CC(=O)[C@@H](C)[C@@H]4[C@H](OC(C)=O)C(=O)[C@@]32C)/C1=C(\CCC=C(C)C)C(=O)O` [HELVOLIC ACID], the minimal inhibitory concentration (MIC) in data set [1] was found to be 12.5 mg/L (≈ 22 µM); in [3] it was 6.25 mg/L (≈ 11 µM); in data set [4], 6.25 mg/L (≈ 11 µM); in data set [5], 6.25 mg/L (≈ 11 µM); in [7] it was 6.25 mg/L (≈ 11 µM); in data set [8], 25 mg/L (≈ 44 µM). In addition, the values for the MIC in data set [9] and in data set [10] were 12.5 mg/L (≈ 22 µM) and 50 mg/L (≈ 87.9 µM), respectively. Also, the AFI in data set [2] was 7.5%. This compound also returned an LC50 in data set [6] of 73.7 mg/L (≈ 130 µM).
For the compound `COc1ccc2c3c4n(c2c1)[C@H](C=C(C)C)OOC(C)(C)C[C@@H]4N1C(=O)[C@@H]2CCCN2C(=O)[C@]1(O)[C@H]3O` [VERRUCULOGEN], the MIC in data set [1] was 12.5 mg/L (≈ 24.4 µM); in data set [3], 6.25 mg/L (≈ 12.2 µM); in data set [4], 6.25 mg/L (≈ 12.2 µM); in data set [5], 6.25 mg/L (≈ 12.2 µM); in data set [7], 6.25 mg/L (≈ 12.2 µM); in data set [8], 25 mg/L (≈ 48.9 µM). Besides, the MIC in data set [9] amounted to 12.5 mg/L (≈ 24.4 µM); in [10], 50 mg/L (≈ 97.7 µM). The AFI in data set [2] came out at 55%. The compound also returned a median lethal concentration (LC50) in data set [6] of 15.8 mg/L (≈ 30.9 µM).

Broadly, the MIC is the smallest concentration in the dilution series that meets the test's criterion for growth inhibition. One may read the LC50 as the concentration that kills 50% of the test population.
